From ChEMBL document CHEMBL1148650, “Synthesis and pharmacological evaluation of novel nitrobenzenic thromboxane modulators as antiplatelet agents acting on both the alpha and beta isoforms of the human thromboxane receptor” (J Med Chem, 2006) come the findings set out here.

SMILES strings stand for the structures.

Assay [1] has as its target T1, Thromboxane A2 receptor (Homo sapiens) (UniProt P21731).
T1 sequence (whole entry): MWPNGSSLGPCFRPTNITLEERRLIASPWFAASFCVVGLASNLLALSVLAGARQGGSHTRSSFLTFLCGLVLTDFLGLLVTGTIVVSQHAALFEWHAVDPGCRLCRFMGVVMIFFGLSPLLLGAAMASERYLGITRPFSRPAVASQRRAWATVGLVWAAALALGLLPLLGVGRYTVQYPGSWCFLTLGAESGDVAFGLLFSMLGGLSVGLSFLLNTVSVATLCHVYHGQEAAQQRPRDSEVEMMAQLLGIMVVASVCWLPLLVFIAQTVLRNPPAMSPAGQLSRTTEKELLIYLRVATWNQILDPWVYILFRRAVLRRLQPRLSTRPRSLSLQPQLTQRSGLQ
Kind of assay: Displacement of [3H]SQ-29548 from TPbeta receptor (long isoform) expressed in COS7 cells at 1 nM. To be noted: COS-7. For orientation: Displacement assays read how much labelled ligand stays bound in the presence of the test substance.

Assay [2] deals with T1, Thromboxane A2 receptor (Homo sapiens). Kind of assay: Selectivity index, IC50 for TPalpha/IC50 for TPbeta in COS7 cells. It is filed as cell-based. Conditions: COS-7. The essentials:
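Binding used 5 × 10^5 cells in 25 mM HEPES/125 mM NaCl/10 µM indomethacin, pH 7.4, with 10 nM [3H]SQ29,548 and compound at 10^-6 to 10^-11 M, in triplicate, for 30 min at 37 °C. Nonspecific binding: 10 µM unlabeled SQ29,548. Bound ligand was counted after filtration. Index = IC50 TPα/IC50 TPβ.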

For assay [3], the target named is T2, Thromboxane A2 receptor (Homo sapiens, UniProt P21731).
T2 sequence (P21731 whole entry): T1 sequence (whole entry)
Kind of assay: Displacement of [3H]SQ29,548 from TPalpha receptor (short isoform) expressed in COS7 cells.

Assay [4] has as its target T1, Thromboxane A2 receptor (Homo sapiens). Kind of assay: Displacement of [3H]SQ29,548 from TPalpha receptor (short isoform) expressed in COS7 cells at 1 nM. Conditions: COS-7.
The target is the same in assay [5]. Kind of assay: Selectivity index, IC50 for TPalpha/IC50 for TPbeta in HEK293 cells. It is filed as functional, cell-based. The gist of the method: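 Ratio of IC50 TPα to IC50 TPβ, both from the calcium assay in stably transfected HEK293 cells. Fluo-4-loaded cells were preincubated 10 min with compound (10^-5 to 10^-8 M), then stimulated with 1 µM U46619. IC50 is the concentration inhibiting 50% of the [Ca2+]i rise.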

The target of assay [6] is T2, Thromboxane A2 receptor. Kind of assay: Displacement of [3H]SQ-29548 from TPbeta receptor (long isoform) expressed in COS7 cells.
For assay [7], the target named is T2, Thromboxane A2 receptor. Kind of assay: Activity at TPbeta (long isoform) receptor expressed in HEK293 cells assessed as ability to antagonize U46619-mediated calcium ion mobilization. The assay is classed as functional, cell-based. The gist of the method: (§1)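 HEK293 cells stably overexpressing human TPα or TPβ. Cells were loaded 1 h with Fluo-4/AM (5 µg/mL) and washed in Krebs-HEPES pH 7.4 (150 000 cells/well). Compound (10^-5 to 10^-8 M final) was added 10 min before 1 µM U46619. Fluo-4 signal was calibrated by Triton X-100 and then EGTA (Kd 385 nM) for [Ca2+]i. IC50 is the concentration halving the [Ca2+]i rise.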

Assay [8] deals with T2, Thromboxane A2 receptor. Kind of assay: Activity at TPalpha (short isoform) receptor expressed in HEK293 cells assessed as ability to antagonize U46619-mediated calcium ion mobilization. The assay is classed as functional, cell-based. The essentials: as §1

As a reminder, the IC50 is the concentration at which inhibition is half-maximal. `CCCCCNC(=O)NS(=O)(=O)c1cc([N+](=O)[O-])ccc1Nc1cc(C)cc(C)c1`: the Activity in assay [1] and in assay [4] was 49.7% each time. Moreover, the Ratio IC50 turned out to be 1.55 in assay [2] and 7.03 in assay [5]. Further, the IC50 in assay [3] amounted to 1.08 nM; in assay [6] it was 0.7 nM; in assay [7], 76.5 nM; in assay [8] it was 538 nM.
In the case of `Cc1cc(Nc2ccc([N+](=O)[O-])cc2S(=O)(=O)NC(=O)NC(C)(C)C)ccc1Br`, the Activity stood at 25% in assay [1] and 28.5% in assay [4].
In the case of `CC(C)(C)NC(=O)NS(=O)(=O)c1cc([N+](=O)[O-])ccc1Sc1ccc(Cl)cc1`, the Activity in assay [1] was 31.7%; in assay [4] it was 32.5%.
As for `CCCCNC(=O)NS(=O)(=O)c1cc([N+](=O)[O-])ccc1Oc1ccc(C)cc1`, the Activity in assay [1] stood at 56%; in assay [4] it was 55.7%. Also, the Ratio IC50 is 1.05 in assay [2] and 10.6 in assay [5]. For the same molecule, the IC50 in assay [3] is 0.74 nM; in assay [6] it was 0.7 nM; in assay [7], 52.9 nM; in assay [8] it was 558 nM.
`CCCCCCCCNC(=O)NS(=O)(=O)c1cc([N+](=O)[O-])ccc1NC1CCCCC1`: the Activity came out at 24.1% in assay [1] and 17.1% in assay [4].
Take `CCCCCNC(=O)NS(=O)(=O)c1cc([N+](=O)[O-])ccc1Nc1ccccc1C`: the Activity in assay [1] and in assay [4] was 45.3% in each case.
Regarding `CCCCCCNC(=O)NS(=O)(=O)c1cc([N+](=O)[O-])ccc1Oc1ccc(C)cc1`, the Activity in assay [1] came out at 46.1%; in assay [4], 55.2%. Further, the Ratio IC50 stood at 0.45 in assay [2] and 9 in assay [5]. Further, the IC50 turned out to be 0.72 nM in assay [3], 1.58 nM in assay [6], 58.5 nM in assay [7] and 526 nM in assay [8].
Turning to `Cc1ccc(Oc2ccc([N+](=O)[O-])cc2S(=O)(=O)NC(=O)NC2CCCCC2)cc1`, the Activity came out at 51.9% in assay [1] and 49.8% in assay [4]. Moreover, the values for the Ratio IC50 in assay [2] and in assay [5] were 1.93 and 8.56, respectively. The IC50 in assay [3] was 1.52 nM; in assay [6], 0.79 nM; in assay [7], 70.2 nM; in assay [8] it was 601 nM.
For the molecule `CCCCCNC(=O)NS(=O)(=O)c1cc([N+](=O)[O-])ccc1Sc1ccccc1C`, the values for the Activity in assay [1] and in assay [4] were 32.7% and 33.4%, respectively.
For `CCCCCNC(=O)NS(=O)(=O)c1cc([N+](=O)[O-])ccc1Nc1ccc(C)c(C)c1`, the Activity in assay [1] was 48.7%; in assay [4], 40.1%.
Taken in the same sequence, the figures for `CCCCCNC(=O)NS(=O)(=O)c1cc([N+](=O)[O-])ccc1Nc1ccc(C)cc1C` were 39.9% and 42.3%.
In the case of `CCCCC/N=C(\NC#N)NS(=O)(=O)c1cc([N+](=O)[O-])ccc1Nc1cc(C)cc(C)c1`, the results for the Activity in assay [1] and in assay [4] were 53.4% and 48%, respectively.
Regarding `Cc1ccc(Nc2ccc([N+](=O)[O-])cc2S(=O)(=O)NC(=O)N2CCCCC2)cc1`, the Activity in assay [1] is 54.2%; in assay [4] it was 46.2%. Besides, the Ratio IC50 came to 0.68 in assay [2] and 1.68 in assay [5]. In addition, the IC50 in assay [3] was 0.46 nM; in assay [6], 0.68 nM; in assay [7], 38.5 nM; in assay [8], 64.8 nM.
In the case of `CCCCCNC(=O)NS(=O)(=O)c1cc([N+](=O)[O-])ccc1Nc1cccc(C)c1`, the Activity in assay [1] stood at 35.8%; in assay [4] it was 48.5%. Moreover, the Ratio IC50 was 0.23 in assay [2] and 1.33 in assay [5]. Moreover, the IC50 is 1.01 nM in assay [3], 4.43 nM in assay [6], 45.5 nM in assay [7] and 60.4 nM in assay [8].
Regarding `CCCCCNC(=O)NS(=O)(=O)c1cc([N+](=O)[O-])ccc1Nc1cccc(C)c1C`, the Activity stood at 39% in assay [1] and 44.6% in assay [4].
In the case of `CCCCCNC(=O)NS(=O)(=O)c1cc([N+](=O)[O-])ccc1Oc1ccc(C)cc1`, the Activity in assay [1] was 48.5%; in assay [4] it was 35.5%. In addition, the Ratio IC50 is 4.02 in assay [2] and 2.52 in assay [5]. Besides, the IC50 was 2.63 nM in assay [3], 0.65 nM in assay [6], 55.4 nM in assay [7] and 139 nM in assay [8].
For `Cc1ccc(Nc2ccc([N+](=O)[O-])cc2S(=O)(=O)NC(=O)NC2CCCCC2)cc1`, the Activity was found to be 29% in assay [1] and 31.1% in assay [4].
With `Cc1ccc(Oc2ccc([N+](=O)[O-])cc2S(=O)(=O)NC(=O)NC(C)(C)C)cc1`, the values for the Activity in assay [1] and in assay [4] were 44.7% and 53.3%, respectively. For the same molecule, the results for the Ratio IC50 in assay [2] and in assay [5] were 0.71 and 1.01, respectively. For the same molecule, the IC50 in assay [3] came to 1.26 nM; in assay [6] it was 1.77 nM; in assay [7], 57.6 nM; in assay [8], 58.3 nM.
As to `CCCCCNC(=O)NS(=O)(=O)c1cc([N+](=O)[O-])ccc1Nc1c(C)cc(C)cc1C`, the Activity was found to be 27.5% in assay [1] and 27.9% in assay [4].
Taken in the same sequence, the figures for `CCCCCNC(=O)NS(=O)(=O)c1cc([N+](=O)[O-])ccc1Nc1ccc(Cl)cc1` were 52.7% and 48.9%.
Taken in the same sequence, the figures for `CCCCCNC(=O)NS(=O)(=O)c1cc([N+](=O)[O-])ccc1Nc1cc(C)ccc1C` were 33.1% and 28.6%.
As for `CCCCCNC(=O)NS(=O)(=O)c1cc([N+](=O)[O-])ccc1Nc1ccc(Br)c(C)c1`, the values for the Activity in assay [1] and in assay [4] were 49.9% and 32.1%, respectively. Moreover, the Ratio IC50 came out at 3.11 in assay [2] and 2.92 in assay [5]. Also, the IC50 in assay [3] stood at 1.82 nM; in assay [6], 0.58 nM; in assay [7], 43.2 nM; in assay [8], 126 nM.
Turning to `CCCCCNC(=O)NS(=O)(=O)c1cc([N+](=O)[O-])ccc1Sc1ccc(Cl)cc1`, the Activity in assay [1] was 21.3%; in assay [4], 24.7%.
For `CCCCC/N=C(\NC#N)NS(=O)(=O)c1cc([N+](=O)[O-])ccc1Nc1ccc(C)cc1`, the Activity in assay [1] was 27.2%; in assay [4], 25.5%.
For `CCCCCNC(=O)NS(=O)(=O)c1cc([N+](=O)[O-])ccc1Nc1c(C)cccc1C`, the Activity in assay [1] came out at 54%; in assay [4], 36.5%. In addition, the values for the Ratio IC50 in assay [2] and in assay [5] were 1.03 and 1.71, respectively. Also, the IC50 was 1.52 nM in assay [3], 1.48 nM in assay [6], 47.1 nM in assay [7] and 80.7 nM in assay [8].
Consider `CCCCCNC(=O)NS(=O)(=O)c1cc([N+](=O)[O-])ccc1Sc1ccc(C)cc1`, for which the Activity in assay [1] was 43%; in assay [4], 38.5%.
Turning to `Cc1ccc(Nc2ccc([N+](=O)[O-])cc2S(=O)(=O)NC(=O)NCc2ccccc2)cc1`, the Activity is 49.3% in assay [1] and 32.9% in assay [4]. Also, the results for the Ratio IC50 in assay [2] and in assay [5] were 1.62 and 1.43, respectively. The IC50 stood at 1.9 nM in assay [3], 1.17 nM in assay [6], 45 nM in assay [7] and 64.5 nM in assay [8].
For the molecule `Cc1ccc(Sc2ccc([N+](=O)[O-])cc2S(=O)(=O)NC(=O)NC(C)(C)C)cc1`, the figures for the Activity in assay [1] and in assay [4] were 37.7% and 47%, respectively. Moreover, the Ratio IC50 in assay [2] is 0.44; in assay [5], 5.32. Also, the IC50 was determined as 0.77 nM in assay [3], 1.74 nM in assay [6], 55.2 nM in assay [7] and 294 nM in assay [8].
On to `CCCCCNC(=O)NS(=O)(=O)c1cc([N+](=O)[O-])ccc1Oc1cccc(C)c1`, for which the figures for the Activity in assay [1] and in assay [4] were 22.8% and 20.1%, respectively.
Taken in the same sequence, the figures for `CCCCCNC(=O)NS(=O)(=O)c1cc([N+](=O)[O-])ccc1Oc1ccccc1C` were 36.8% and 35.2%.
